Measured values taken from ChEMBL document CHEMBL5058577, “EUbOPEN Chemogenomics Library 2 (Multiplex)” (2022).

Tested on: HEK-293T
Assay: Multiplex assay against HEK293T
Format: toxicity, cell-based
Settings: human
How it was run: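 Four dyes were applied at seeding to live cells: Hoechst33342, BioTracker Green Microtubule Cytoskeleton Dye, MitoTracker Red and Annexin V Alexa Fluor 680. Imaging after compound addition used a CQ1 microscope at 37°C and 5% CO2. CellPathfinder machine-learning gating then sorted cells into Hoechst high-intensity objects or normal cells, normal cells into healthy, pyknosed or fragmented nuclei, and pyknosed cells into mitotic or apoptotic, with tubulin, mitochondrial-mass and membrane-permeability phenotypes given as per cents of healthy-nucleus cells.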

[1] = 12 h, 1 µM, compound concentration 1 uM, replicate 1
[2] = 12 h, 1 µM, compound concentration 1 uM, replicate 2
[3] = 12 h, 10 µM, compound concentration 10 uM, replicate 1
[4] = 12 h, 10 µM, compound concentration 10 uM, replicate 2
[5] = 24 h, 1 µM, compound concentration 1 uM, replicate 1
[6] = 24 h, 1 µM, compound concentration 1 uM, replicate 2
[7] = 24 h, 10 µM, compound concentration 10 uM, replicate 1
[8] = 24 h, 10 µM, compound concentration 10 uM, replicate 2
[9] = 48 h, 1 µM, compound concentration 1 uM, replicate 1
[10] = 48 h, 1 µM, compound concentration 1 uM, replicate 2
[11] = 48 h, 10 µM, compound concentration 10 uM, replicate 1
[12] = 48 h, 10 µM, compound concentration 10 uM, replicate 2

O=C(NCCNCC(O)COc1ccc(O)cc1)N1CCOCC1.O=C(NCCNCC(O)COc1ccc(O)cc1)N1CCOCC1.O=C(O)/C=C/C(=O)O (stereo unspecified) [XAMOTEROL FUMARATE]
Population Apoptotic (%) [1]: 39%
Population Fragmented Nuclei (%) [1]: 5%
Population Healthy Nuclei (%) [1]: 79%
Population Hoechst High Intensity Objects (%) [1]: 4%
Population Membrane Permeable-Phenotype (%) [1]: 0%
Population Mitochondria Different-Phenotype (%) [1]: 39%
Population Mitotic Cells (%) [1]: 60%
Population Normal (%) [1]: 95%
Population Pyknosed Nuclei (%) [1]: 14%
Population Tubulin-Different-Phenotype (%) [1]: 26%
Total Cell Count [1]: 339
Population Apoptotic (%) [2]: 60%
Population Healthy Nuclei (%) [2]: 76%
Population Hoechst High Intensity Objects (%) [2]: 14%
Population Mitochondria Different-Phenotype (%) [2]: 57%
Population Mitotic Cells (%) [2]: 39%
Population Normal (%) [2]: 85%
Population Pyknosed Nuclei (%) [2]: 17%
Population Tubulin-Different-Phenotype (%) [2]: 21%
Total Cell Count [2]: 271
Population Apoptotic (%) [3]: 35%
Population Fragmented Nuclei (%) [3]: 7%
Population Healthy Nuclei (%) [3]: 83%
Population Hoechst High Intensity Objects (%) [3]: 6%
Population Membrane Permeable-Phenotype (%) [3]: 0%
Population Mitochondria Different-Phenotype (%) [3]: 39%
Population Mitotic Cells (%) [3]: 65%
Population Normal (%) [3]: 93%
Population Pyknosed Nuclei (%) [3]: 8%
Population Tubulin-Different-Phenotype (%) [3]: 19%
Total Cell Count [3]: 499
Population Apoptotic (%) [4]: 29%
Population Fragmented Nuclei (%) [4]: 4%
Population Healthy Nuclei (%) [4]: 86%
Population Hoechst High Intensity Objects (%) [4]: 5%
Population Mitochondria Different-Phenotype (%) [4]: 62%
Population Mitotic Cells (%) [4]: 70%
Population Normal (%) [4]: 94%
Population Pyknosed Nuclei (%) [4]: 9%
Population Tubulin-Different-Phenotype (%) [4]: 23%
Total Cell Count [4]: 406
Population Apoptotic (%) [5]: 26%
Population Fragmented Nuclei (%) [5]: 8%
Population Healthy Nuclei (%) [5]: 78%
Population Hoechst High Intensity Objects (%) [5]: 6%
Population Membrane Permeable-Phenotype (%) [5]: 0%
Population Mitochondria Different-Phenotype (%) [5]: 18%
Population Mitotic Cells (%) [5]: 73%
Population Normal (%) [5]: 93%
Population Pyknosed Nuclei (%) [5]: 12%
Population Tubulin-Different-Phenotype (%) [5]: 17%
Total Cell Count [5]: 475
Population Apoptotic (%) [6]: 45%
Population Fragmented Nuclei (%) [6]: 9%
Population Healthy Nuclei (%) [6]: 80%
Population Hoechst High Intensity Objects (%) [6]: 13%
Population Mitochondria Different-Phenotype (%) [6]: 38%
Population Mitotic Cells (%) [6]: 54%
Population Normal (%) [6]: 86%
Population Pyknosed Nuclei (%) [6]: 10%
Population Tubulin-Different-Phenotype (%) [6]: 15%
Total Cell Count [6]: 366
Population Apoptotic (%) [7]: 21%
Population Fragmented Nuclei (%) [7]: 9%
Population Healthy Nuclei (%) [7]: 79%
Population Hoechst High Intensity Objects (%) [7]: 5%
Population Membrane Permeable-Phenotype (%) [7]: 0%
Population Mitochondria Different-Phenotype (%) [7]: 25%
Population Mitotic Cells (%) [7]: 78%
Population Normal (%) [7]: 94%
Population Pyknosed Nuclei (%) [7]: 11%
Population Tubulin-Different-Phenotype (%) [7]: 12%
Total Cell Count [7]: 632
Population Apoptotic (%) [8]: 33%
Population Fragmented Nuclei (%) [8]: 7%
Population Healthy Nuclei (%) [8]: 85%
Population Hoechst High Intensity Objects (%) [8]: 4%
Population Mitochondria Different-Phenotype (%) [8]: 42%
Population Mitotic Cells (%) [8]: 66%
Population Normal (%) [8]: 95%
Population Pyknosed Nuclei (%) [8]: 7%
Population Tubulin-Different-Phenotype (%) [8]: 17%
Total Cell Count [8]: 542
Population Apoptotic (%) [9]: 21%
Population Fragmented Nuclei (%) [9]: 14%
Population Healthy Nuclei (%) [9]: 77%
Population Hoechst High Intensity Objects (%) [9]: 2%
Population Membrane Permeable-Phenotype (%) [9]: 2%
Population Mitochondria Different-Phenotype (%) [9]: 11%
Population Mitotic Cells (%) [9]: 78%
Population Normal (%) [9]: 97%
Population Pyknosed Nuclei (%) [9]: 7%
Population Tubulin-Different-Phenotype (%) [9]: 9%
Total Cell Count [9]: 918
Population Apoptotic (%) [10]: 41%
Population Fragmented Nuclei (%) [10]: 11%
Population Healthy Nuclei (%) [10]: 81%
Population Hoechst High Intensity Objects (%) [10]: 4%
Population Membrane Permeable-Phenotype (%) [10]: 0%
Population Mitochondria Different-Phenotype (%) [10]: 18%
Population Mitotic Cells (%) [10]: 58%
Population Normal (%) [10]: 95%
Population Pyknosed Nuclei (%) [10]: 6%
Population Tubulin-Different-Phenotype (%) [10]: 10%
Total Cell Count [10]: 526
Population Apoptotic (%) [11]: 17%
Population Fragmented Nuclei (%) [11]: 15%
Population Healthy Nuclei (%) [11]: 79%
Population Hoechst High Intensity Objects (%) [11]: 0%
Population Membrane Permeable-Phenotype (%) [11]: 1%
Population Mitochondria Different-Phenotype (%) [11]: 13%
Population Mitotic Cells (%) [11]: 82%
Population Normal (%) [11]: 99%
Population Pyknosed Nuclei (%) [11]: 5%
Population Tubulin-Different-Phenotype (%) [11]: 6%
Total Cell Count [11]: 1116
Population Apoptotic (%) [12]: 25%
Population Fragmented Nuclei (%) [12]: 16%
Population Healthy Nuclei (%) [12]: 77%
Population Hoechst High Intensity Objects (%) [12]: 2%
Population Membrane Permeable-Phenotype (%) [12]: 0%
Population Mitochondria Different-Phenotype (%) [12]: 16%
Population Mitotic Cells (%) [12]: 74%
Population Normal (%) [12]: 97%
Population Tubulin-Different-Phenotype (%) [12]: 10%
Total Cell Count [12]: 827
